Data set [1] can be described thus: Cytotoxicity against human Huh7.5 cells assessed as cell viability after 72 hrs by MTT assay. The data set is classed as cell-based, Huh-7. Background: Tetrazolium dyes change colour on reduction, which living cells bring about.
The subject of data set [2] is Hepatitis C virus. As to the kind of experiment: Antiviral activity against Hepatitis C virus JFH-1 J6 genotype 2a infected in human Huh7.5 cells assessed as inhibition of viral RNA replication after 72 hrs by luciferase reporter gene assay. The data set is classed as functional, organism-based, Hepacivirus hominis. To be noted: subtype 2a JFH1 J6, Huh-7, 72 h. (In a reporter assay the amount or activity of a reporter protein is the signal.)

Data set [3] in a line: Selectivity index, ratio of CC50 for human Huh7.5 cells to EC50 for Hepatitis C virus JFH-1 J6 genotype 2a infected in human Huh7.5 cells. The data set is classed as toxicity, cell-based, Huh-7. To be noted: read-out: Ratio CC50/EC50.
Data set [4] can be described thus: Ratio of cytotoxicity against human Huh7.5 cells assessed as cell viability to antiviral activity against Hepatitis C virus JFH-1 J6 genotype 2a infected in human Huh7.5 cells assessed as inhibition of viral RNA replication. The data set is classed as toxicity, cell-based, Huh-7.
Data set [5] concerns Hepatitis C virus. As to the kind of experiment: Antiviral activity against Hepatitis C virus JFH-1 J6 genotype 2a infected in human Huh7.5 cells assessed as viral RNA replication at 10 uM after 72 hrs by luciferase reporter gene assay relative to control. To be noted: subtype 2a JFH1 J6, Huh-7, 72 h.
Data set [6] is described as follows: Cytotoxicity against human Huh7.5 cells assessed as cell viability at 10 uM after 72 hrs by MTT assay relative to control. The data set is classed as cell-based, Huh-7. To be noted: read-out: Activity. In short, it runs like this: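 Rluc-J6/JFH1 RNA-transfected Huh7.5 cells screened at a single 10 µM for 72 h alongside DMSO, with clemizole as positive control. Renilla luciferase gave replication level and parallel MTT gave viability, each as percent of DMSO; ratio of viability to replication reported.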

Each structure is given as a SMILES string.

For orientation: CC50 means the concentration that lowers cell viability or growth by half. What is called EC50 is the midpoint of the concentration-response curve. Turning to `C/C(=C\c1c[nH]c2ccccc12)C(=O)O`, the cytotoxic concentration (CC50) at 72 h in data set [1] is > 100 µM. Also, the EC50 in data set [2] is > 10 µM.

On to `CCOC(=O)/C(C)=C/c1c[nH]c2ccccc12`, for which, in data set [3], the selectivity ratio stood at 1.1. Besides, in data set [1], the CC50 at 72 h is 25.3 µM. Further, in data set [2], the EC50 is 22.2 µM.

`COc1ccc(CNC(=O)/C=C/c2c[nH]c3ccccc23)cc1OC`: the values for the selectivity ratio in data set [3] and in data set [4] were 6.9 and 2.6, respectively. Besides, the CC50 at 72 h in data set [1] came out at 89.5 µM. Also, the concentration giving a half-maximal response (EC50) in data set [2] came out at 12.9 µM. Moreover, in data set [5], the Activity at 10 µM was 35.1%. For the same molecule, the viability at 72 h, 10 µM in data set [6] came out at 92.2%.

In the case of `Clc1ccc(Cn2c(CN3CCCC3)nc3ccccc32)cc1` [CLEMIZOLE], the selectivity ratio amounted to 4.9 in data set [3] and 4.3 in data set [4]. For the same molecule, in data set [1], the CC50 at 72 h stood at 39.4 µM. Further, the 50% effective concentration (EC50) in data set [2] was found to be 8 µM. Besides, in data set [5], the Activity at 10 µM is 23.4%. Further, the viability at 72 h, 10 µM in data set [6] came out at 102%.

As to `C/C(=C\c1c[nH]c2ccccc12)C(N)=O`, in data set [1], the CC50 at 72 h is > 10 µM. The EC50 in data set [2] is > 10 µM.

Turning to `C/C(=C\c1c[nH]c2ccccc12)C(=O)Nc1ccc(C(F)(F)F)cc1`, the selectivity ratio in data set [3] was found to be 2.2. Besides, the CC50 at 72 h in data set [1] worked out at 94.9 µM. Moreover, the EC50 in data set [2] was 43.6 µM.

In the case of `CNC(=O)/C(C)=C/c1c[nH]c2ccccc12`, the CC50 at 72 h in data set [1] was > 10 µM. Also, in data set [2], the EC50 is > 10 µM.

For the molecule `C/C(=C\c1c[nH]c2ccc(C#N)cc12)C(=O)Nc1ccc(C)cc1`, the CC50 at 72 h in data set [1] was > 100 µM. For the same molecule, in data set [2], the EC50 is > 100 µM.

For `C/C(=C\c1c[nH]c2cc(C(C)C)ccc12)C(=O)Nc1ccc(C(C)(C)C)cc1`, the selectivity ratio in data set [3] was 17. Further, in data set [1], the CC50 at 72 h came out at 24.8 µM. Also, in data set [2], the EC50 worked out at 1.5 µM.

With `COc1ccc2c(/C=C(\C)C(=O)Nc3ccc(C(C)(C)C)cc3)c[nH]c2c1`, in data set [3], the selectivity ratio was 3.5. Further, the CC50 at 72 h in data set [1] came to 30.7 µM. Also, the EC50 in data set [2] came out at 8.8 µM.

In the case of `C/C(=C\c1c[nH]c2cc(Br)ccc12)C(=O)Nc1ccc(C(C)(C)C)cc1`, the selectivity ratio in data set [3] was 5.3. Moreover, the cytotoxic concentration (CC50) at 72 h in data set [1] stood at 68.8 µM. In addition, the 50% effective concentration (EC50) in data set [2] was found to be 13 µM.

As for `C/C(=C\c1c[nH]c2ccccc12)C(=O)NCCCn1ccnc1`, the selectivity ratio in data set [3] is > 3. Besides, the CC50 at 72 h in data set [1] was > 100 µM. In addition, the half-maximal effective concentration (EC50) in data set [2] was determined as 33.7 µM.

`CC(C)(C)c1ccc(NC(=O)/C=C/c2c[nH]c3ccccc23)cc1`: the selectivity ratio was found to be 5.2 in data set [3] and 28.6 in data set [4]. Further, the CC50 at 72 h in data set [1] was determined as 10.1 µM. In addition, in data set [2], the EC50 was found to be 1.9 µM. In addition, the Activity at 10 µM in data set [5] amounted to 2.1%. The viability at 72 h, 10 µM in data set [6] turned out to be 60.1%.

`COc1ccc2[nH]cc(/C=C(\C)C(=O)Nc3ccc(C(C)(C)C)cc3)c2c1`: the selectivity ratio in data set [3] was 5.5. In addition, the half-maximal cytotoxic concentration (CC50) at 72 h in data set [1] was 16.4 µM. The EC50 in data set [2] was found to be 3 µM.

As to `C/C(=C\c1c[nH]c2ccc(C)cc12)C(=O)Nc1ccc(C(C)(C)C)cc1`, the selectivity ratio in data set [3] was 4.2. The 50% cytotoxic concentration (CC50) at 72 h in data set [1] is 28.1 µM. The EC50 in data set [2] is 6.7 µM.

On to `C/C(=C\c1c[nH]c2ccc(C#N)cc12)C(=O)Nc1ccc(C(C)C)cc1`, for which the selectivity ratio in data set [3] worked out at 3.6. The 50% cytotoxic concentration (CC50) at 72 h in data set [1] is 137 µM. The EC50 in data set [2] is 37.7 µM.

For the molecule `CC(C)NC(=O)/C=C/c1c[nH]c2ccccc12`, the figures for the selectivity ratio in data set [3] and in data set [4] were > 1.1 and 1.5, respectively. Moreover, the CC50 at 72 h in data set [1] is > 100 µM. For the same molecule, in data set [2], the concentration for a half-maximal effect (EC50) amounted to 93.8 µM. The Activity at 10 µM in data set [5] is 69%. Besides, the viability at 72 h, 10 µM in data set [6] worked out at 106%.

In the case of `O=C(/C=C/c1c[nH]c2ccccc12)N1CCN(Cc2ccc(C(F)(F)F)cc2)CC1`, the results for the selectivity ratio in data set [3] and in data set [4] were 1.8 and 2.5, respectively. In data set [1], the CC50 at 72 h is 27.9 µM. For the same molecule, in data set [2], the EC50 turned out to be 15.6 µM. In addition, the Activity at 10 µM in data set [5] came out at 32.4%. Moreover, in data set [6], the viability at 72 h, 10 µM worked out at 81.7%.

Regarding `C/C(=C\c1c[nH]c2ccccc12)C(=O)Nc1ccc(C(C)(C)C)cc1`, the selectivity ratio in data set [3] was determined as 7.9. Besides, the CC50 at 72 h in data set [1] came out at 17.3 µM. Also, in data set [2], the EC50 worked out at 2.2 µM.

Regarding `C/C(=C\c1c[nH]c2ccccc12)C(=O)NCCN(C)C`, in data set [3], the selectivity ratio is > 1.6. In addition, in data set [1], the half-maximal cytotoxic concentration (CC50) at 72 h was > 100 µM. In data set [2], the 50% effective concentration (EC50) came out at 64.2 µM.

On to `COc1cccc2[nH]cc(/C=C(\C)C(=O)Nc3ccc(C(C)(C)C)cc3)c12`, for which, in data set [3], the selectivity ratio stood at 1.9. Besides, the CC50 at 72 h in data set [1] amounted to 34.1 µM. In data set [2], the half-maximal effective concentration (EC50) was found to be 17.6 µM.

As for `C/C(=C\c1c[nH]c2ccccc12)C(=O)NCc1ccco1`, the selectivity ratio in data set [3] worked out at 3.5. Further, in data set [1], the half-maximal cytotoxic concentration (CC50) at 72 h was found to be 39.1 µM. Further, in data set [2], the half-maximal effective concentration (EC50) came to 11.3 µM.

On to `CC(C)(C)c1ccc(NC(=O)CCc2c[nH]c3ccccc23)cc1`, for which, in data set [3], the selectivity ratio was 2.3. Besides, the cytotoxic concentration (CC50) at 72 h in data set [1] came to 13.6 µM. Moreover, the EC50 in data set [2] amounted to 6.1 µM.

With `C/C(=C\c1c[nH]c2cc(C)ccc12)C(=O)Nc1ccc(C(C)(C)C)cc1`, in data set [3], the selectivity ratio was 5.7. In addition, the CC50 at 72 h in data set [1] was 25.6 µM. Besides, in data set [2], the 50% effective concentration (EC50) amounted to 4.5 µM.

Consider `CCN(CC)C(=O)/C=C/c1c[nH]c2ccccc12`, for which the selectivity ratio was 1.6 in data set [3] and 1.3 in data set [4]. Moreover, the half-maximal cytotoxic concentration (CC50) at 72 h in data set [1] was 98.7 µM. For the same molecule, in data set [2], the EC50 was 62.7 µM. Moreover, the Activity at 10 µM in data set [5] came to 72%. In addition, in data set [6], the viability at 72 h, 10 µM was determined as 93.8%.

Turning to `C/C(=C\c1c[nH]c2ccc([N+](=O)[O-])cc12)C(=O)Nc1ccc(C(C)(C)C)cc1`, the selectivity ratio in data set [3] is 3.7. In addition, the CC50 at 72 h in data set [1] came to 23.1 µM. In addition, the 50% effective concentration (EC50) in data set [2] amounted to 6.2 µM.

The record behind these values is ChEMBL document CHEMBL3120069, “Chemical genetics-based discovery of indole derivatives as HCV NS5B polymerase inhibitors” (Eur J Med Chem, 2014).
